Measurements as given in ChEMBL document CHEMBL4689842, “EUbOPEN Chemogenomics Library wave 1” (2021).

Tested on: Fibroblast
Assay: Multiplex assay against human fibroblast
Type: toxicity, cell-based
Summary of the method: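 Live cells carried four stains from seeding: Hoechst33342, BioTracker Green Microtubule Cytoskeleton Dye, MitoTracker Red and Annexin V Alexa Fluor 680. They were imaged on a CQ1 microscope at 37°C and 5% CO2 after compound addition. Using CellPathfinder machine-learning gating, cells were split into Hoechst high-intensity objects or normal cells, normal cells into healthy, pyknosed or fragmented nuclei, and pyknosed cells into mitotic or apoptotic; tubulin, mitochondrial-mass and membrane-permeability phenotypes are per cents of healthy-nucleus cells.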

[1] = 12 h, 1 µM, compound concentration 1 uM, replicate 1
[2] = 12 h, 1 µM, compound concentration 1 uM, replicate 2
[3] = 12 h, 10 µM, compound concentration 10 uM, replicate 1
[4] = 12 h, 10 µM, compound concentration 10 uM, replicate 2
[5] = 24 h, 1 µM, compound concentration 1 uM, replicate 1
[6] = 24 h, 1 µM, compound concentration 1 uM, replicate 2
[7] = 24 h, 10 µM, compound concentration 10 uM, replicate 1
[8] = 24 h, 10 µM, compound concentration 10 uM, replicate 2

Compound: CNC(=O)c1ccc(Nc2nc(OC3CCCC3)c3c(-c4ccc5nc(C)oc5c4)c[nH]c3n2)c(OC)c1
- Population Apoptotic (%) [1]: 69%
- Population Fragmented Nuclei (%) [1]: 29%
- Population Healthy Nuclei (%) [1]: 53%
- Population Hoechst High Intensity Objects (%) [1]: 10%
- Population Membrane Permeable-Phenotype (%) [1]: 46%
- Population Mitochondria Different-Phenotype (%) [1]: 5%
- Population Mitotic Cells (%) [1]: 30%
- Population Normal (%) [1]: 89%
- Population Pyknosed Nuclei (%) [1]: 17%
- Population Tubulin-Different-Phenotype (%) [1]: 80%
- Total Cell Count [1]: 237
- Population Apoptotic (%) [2]: 33%
- Population Fragmented Nuclei (%) [2]: 60%
- Population Healthy Nuclei (%) [2]: 34%
- Population Hoechst High Intensity Objects (%) [2]: 33%
- Population Membrane Permeable-Phenotype (%) [2]: 45%
- Population Mitochondria Different-Phenotype (%) [2]: 9%
- Population Mitotic Cells (%) [2]: 66%
- Population Normal (%) [2]: 66%
- Population Pyknosed Nuclei (%) [2]: 4%
- Population Tubulin-Different-Phenotype (%) [2]: 86%
- Total Cell Count [2]: 96
- Population Apoptotic (%) [3]: 77%
- Population Fragmented Nuclei (%) [3]: 33%
- Population Healthy Nuclei (%) [3]: 50%
- Population Hoechst High Intensity Objects (%) [3]: 14%
- Population Membrane Permeable-Phenotype (%) [3]: 14%
- Population Mitotic Cells (%) [3]: 22%
- Population Normal (%) [3]: 85%
- Population Pyknosed Nuclei (%) [3]: 16%
- Population Tubulin-Different-Phenotype (%) [3]: 26%
- Total Cell Count [3]: 194
- Population Apoptotic (%) [4]: 33%
- Population Fragmented Nuclei (%) [4]: 60%
- Population Healthy Nuclei (%) [4]: 27%
- Population Hoechst High Intensity Objects (%) [4]: 40%
- Population Membrane Permeable-Phenotype (%) [4]: 30%
- Population Mitochondria Different-Phenotype (%) [4]: 7%
- Population Mitotic Cells (%) [4]: 66%
- Population Normal (%) [4]: 59%
- Population Pyknosed Nuclei (%) [4]: 12%
- Population Tubulin-Different-Phenotype (%) [4]: 23%
- Population Apoptotic (%) [5]: 67%
- Population Fragmented Nuclei (%) [5]: 36%
- Population Healthy Nuclei (%) [5]: 41%
- Population Hoechst High Intensity Objects (%) [5]: 10%
- Population Membrane Permeable-Phenotype (%) [5]: 26%
- Population Mitochondria Different-Phenotype (%) [5]: 11%
- Population Mitotic Cells (%) [5]: 32%
- Population Normal (%) [5]: 89%
- Population Pyknosed Nuclei (%) [5]: 22%
- Population Tubulin-Different-Phenotype (%) [5]: 79%
- Total Cell Count [5]: 265
- Population Apoptotic (%) [6]: 100%
- Population Fragmented Nuclei (%) [6]: 62%
- Population Healthy Nuclei (%) [6]: 35%
- Population Hoechst High Intensity Objects (%) [6]: 35%
- Population Membrane Permeable-Phenotype (%) [6]: 19%
- Population Mitochondria Different-Phenotype (%) [6]: 19%
- Population Mitotic Cells (%) [6]: 0%
- Population Normal (%) [6]: 64%
- Population Pyknosed Nuclei (%) [6]: 1%
- Population Tubulin-Different-Phenotype (%) [6]: 90%
- Total Cell Count [6]: 92
- Population Fragmented Nuclei (%) [7]: 28%
- Population Healthy Nuclei (%) [7]: 52%
- Population Hoechst High Intensity Objects (%) [7]: 23%
- Population Membrane Permeable-Phenotype (%) [7]: 5%
- Population Mitochondria Different-Phenotype (%) [7]: 3%
- Population Normal (%) [7]: 76%
- Population Pyknosed Nuclei (%) [7]: 19%
- Population Tubulin-Different-Phenotype (%) [7]: 19%
- Total Cell Count [7]: 193
- Population Apoptotic (%) [8]: 71%
- Population Fragmented Nuclei (%) [8]: 60%
- Population Healthy Nuclei (%) [8]: 25%
- Population Hoechst High Intensity Objects (%) [8]: 40%
- Population Membrane Permeable-Phenotype (%) [8]: 7%
- Population Mitochondria Different-Phenotype (%) [8]: 7%
- Population Mitotic Cells (%) [8]: 28%
- Population Normal (%) [8]: 60%
- Population Pyknosed Nuclei (%) [8]: 13%
- Population Tubulin-Different-Phenotype (%) [8]: 23%
- Total Cell Count [8]: 85

Compound: Cc1ccc2nc(NCCN)c3ncc(C)n3c2c1.O=C(O)C(F)(F)F.O=C(O)C(F)(F)F
- Population Apoptotic (%) [1]: 78%
- Population Fragmented Nuclei (%) [1]: 28%
- Population Healthy Nuclei (%) [1]: 60%
- Population Hoechst High Intensity Objects (%) [1]: 11%
- Population Membrane Permeable-Phenotype (%) [1]: 5%
- Population Mitochondria Different-Phenotype (%) [1]: 1%
- Population Mitotic Cells (%) [1]: 21%
- Population Normal (%) [1]: 88%
- Population Tubulin-Different-Phenotype (%) [1]: 3%
- Total Cell Count [1]: 243
- Population Apoptotic (%) [2]: 50%
- Population Fragmented Nuclei (%) [2]: 65%
- Population Healthy Nuclei (%) [2]: 23%
- Population Hoechst High Intensity Objects (%) [2]: 51%
- Population Membrane Permeable-Phenotype (%) [2]: 11%
- Population Mitochondria Different-Phenotype (%) [2]: 22%
- Population Mitotic Cells (%) [2]: 50%
- Population Normal (%) [2]: 48%
- Population Pyknosed Nuclei (%) [2]: 10%
- Population Tubulin-Different-Phenotype (%) [2]: 11%
- Total Cell Count [2]: 78
- Population Apoptotic (%) [3]: 76%
- Population Fragmented Nuclei (%) [3]: 33%
- Population Healthy Nuclei (%) [3]: 52%
- Population Hoechst High Intensity Objects (%) [3]: 21%
- Population Membrane Permeable-Phenotype (%) [3]: 5%
- Population Mitochondria Different-Phenotype (%) [3]: 3%
- Population Mitotic Cells (%) [3]: 23%
- Population Normal (%) [3]: 78%
- Population Pyknosed Nuclei (%) [3]: 13%
- Population Tubulin-Different-Phenotype (%) [3]: 11%
- Total Cell Count [3]: 309
- Population Apoptotic (%) [4]: 66%
- Population Fragmented Nuclei (%) [4]: 57%
- Population Healthy Nuclei (%) [4]: 26%
- Population Hoechst High Intensity Objects (%) [4]: 36%
- Population Membrane Permeable-Phenotype (%) [4]: 6%
- Population Mitochondria Different-Phenotype (%) [4]: 33%
- Population Mitotic Cells (%) [4]: 33%
- Population Normal (%) [4]: 63%
- Population Pyknosed Nuclei (%) [4]: 15%
- Population Tubulin-Different-Phenotype (%) [4]: 46%
- Total Cell Count [4]: 90
- Population Apoptotic (%) [5]: 64%
- Population Fragmented Nuclei (%) [5]: 22%
- Population Healthy Nuclei (%) [5]: 59%
- Population Hoechst High Intensity Objects (%) [5]: 11%
- Population Membrane Permeable-Phenotype (%) [5]: 4%
- Population Mitochondria Different-Phenotype (%) [5]: 0%
- Population Mitotic Cells (%) [5]: 35%
- Population Normal (%) [5]: 88%
- Population Pyknosed Nuclei (%) [5]: 17%
- Population Tubulin-Different-Phenotype (%) [5]: 2%
- Total Cell Count [5]: 253
- Population Apoptotic (%) [6]: 66%
- Population Fragmented Nuclei (%) [6]: 64%
- Population Healthy Nuclei (%) [6]: 27%
- Population Hoechst High Intensity Objects (%) [6]: 43%
- Population Membrane Permeable-Phenotype (%) [6]: 0%
- Population Mitochondria Different-Phenotype (%) [6]: 20%
- Population Mitotic Cells (%) [6]: 33%
- Population Normal (%) [6]: 56%
- Population Pyknosed Nuclei (%) [6]: 8%
- Population Tubulin-Different-Phenotype (%) [6]: 0%
- Total Cell Count [6]: 65
- Population Apoptotic (%) [7]: 81%
- Population Fragmented Nuclei (%) [7]: 35%
- Population Healthy Nuclei (%) [7]: 50%
- Population Hoechst High Intensity Objects (%) [7]: 23%
- Population Membrane Permeable-Phenotype (%) [7]: 5%
- Population Mitochondria Different-Phenotype (%) [7]: 0%
- Population Mitotic Cells (%) [7]: 18%
- Population Normal (%) [7]: 76%
- Population Pyknosed Nuclei (%) [7]: 13%
- Population Tubulin-Different-Phenotype (%) [7]: 3%
- Total Cell Count [7]: 370
- Population Apoptotic (%) [8]: 77%
- Population Fragmented Nuclei (%) [8]: 47%
- Population Healthy Nuclei (%) [8]: 35%
- Population Hoechst High Intensity Objects (%) [8]: 39%
- Population Membrane Permeable-Phenotype (%) [8]: 15%
- Population Mitochondria Different-Phenotype (%) [8]: 15%
- Population Mitotic Cells (%) [8]: 22%
- Population Normal (%) [8]: 60%
- Population Pyknosed Nuclei (%) [8]: 16%
- Population Tubulin-Different-Phenotype (%) [8]: 52%
- Total Cell Count [8]: 88
